Experimental data of several laboratories.
Each line is one published result; the experiments were not run side by side.
Target: 5-hydroxytryptamine receptor 3A (HTR3A, Homo sapiens, UniProt P46098)
Tested at: 10 µM
One construct used (P46098 24-478): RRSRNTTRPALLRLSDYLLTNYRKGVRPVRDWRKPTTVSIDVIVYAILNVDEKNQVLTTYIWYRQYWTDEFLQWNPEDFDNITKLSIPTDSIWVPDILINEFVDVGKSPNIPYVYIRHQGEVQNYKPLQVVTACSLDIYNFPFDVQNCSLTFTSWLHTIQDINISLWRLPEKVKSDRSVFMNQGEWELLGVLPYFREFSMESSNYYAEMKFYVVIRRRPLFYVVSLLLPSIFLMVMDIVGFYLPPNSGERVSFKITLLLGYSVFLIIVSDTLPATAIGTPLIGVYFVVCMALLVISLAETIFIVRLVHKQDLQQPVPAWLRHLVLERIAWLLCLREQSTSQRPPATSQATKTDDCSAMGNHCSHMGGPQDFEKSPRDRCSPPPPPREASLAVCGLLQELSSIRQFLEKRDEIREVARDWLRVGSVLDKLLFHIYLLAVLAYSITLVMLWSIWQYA

SMILES	effect on	method	inhibition [%]
CCCNc1nc2ccccc2n1Cc1ccc(Cl)cc1	cell-free assay	–	-1.96
COc1cc2c3c(c1OC)-c1cc4c(cc1CC3N(CC1CC1)CC2c1ccccc1)OCO4 (stereo not shown)	ligand displacement	radioligand	-13.3
CCN(CC)c1ccc(C2Nc3ccc(C(=O)c4ccccc4)cc3NC3=C2C(=O)CC(C)(C)C3)cc1 (stereo not shown)	ligand displacement	radioligand	-5
N#Cc1cc(Cn2c(N3CCCC3)nc3ccccc32)ccc1F	cell-free assay	–	-12.4
COc1cc(NC(C)=O)c(Cl)cc1C(=O)Nc1nccs1	ligand displacement	radioligand	15.9
COc1cc(N[C@@H]2CCCC[C@]2(O)C(F)(F)F)ccc1F	cell-free assay	–	11.6
O=C1N=C(N2CCCCN2)S/C1=C\c1ccc(F)cc1O	ligand displacement	radioligand	17
O=C(c1ccc(Cl)cc1)N(Cc1ccccc1)C1CCCCC1	ligand displacement	radioligand	1.9
O=C(NC1C2CCN(CC2)C1Cc1cccnc1)c1cc2ccccc2o1 (stereo not shown)	ligand displacement	radioligand	25
CC[C@H](CC(=O)O)n1c(=O)c2ncccc2n(Cc2cn(C)c3cc(C)cc(C)c23)c1=O	cell-free assay	–	0.31
